The record followed here is ChEMBL document CHEMBL1149590, “Synthesis and evaluation of homo-bivalent GnRHR ligands” (Bioorg Med Chem, 2007).

The target of assay [1] is T1, Gonadotropin-releasing hormone receptor (Homo sapiens) (UniProt P30968).
T1 sequence (whole entry): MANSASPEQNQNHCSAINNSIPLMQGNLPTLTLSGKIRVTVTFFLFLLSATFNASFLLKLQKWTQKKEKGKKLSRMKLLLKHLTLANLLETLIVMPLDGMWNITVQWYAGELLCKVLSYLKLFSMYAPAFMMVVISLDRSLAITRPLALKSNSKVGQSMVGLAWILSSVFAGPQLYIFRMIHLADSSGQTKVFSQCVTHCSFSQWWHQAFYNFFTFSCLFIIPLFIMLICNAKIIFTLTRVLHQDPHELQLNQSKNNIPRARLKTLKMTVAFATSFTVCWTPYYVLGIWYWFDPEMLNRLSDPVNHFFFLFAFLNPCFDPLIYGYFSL
Briefly: Displacement of [125I]triptorelin from human GnRHR expressed in CHO cells at 1 uM. The assay is classed as cell-based. The procedure, abridged: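 Single-point displacement at 1 μM test compound. CHO membranes bearing wild-type human GnRHR (20 µg protein) incubated 45 min at 22 °C with [125I]triptorelin (30,000 cpm) in Tris-HCl pH 7.4 containing MgCl2 and BSA. Nonspecific binding taken with 1 µM ganirelix, total binding with buffer. Bound radioligand recovered by filtration and gamma-counted; percent displacement reported.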
(In a radioligand displacement assay an active substance lowers the binding of a labelled ligand.)

In assay [2] the target is T2, Gonadotropin-releasing hormone receptor (Homo sapiens, UniProt P30968).
T2 sequence (P30968 whole entry): T1 sequence (whole entry)
Briefly: Displacement of [125I]triptorelin from human GnRHR expressed in CHO cells. The assay is classed as cell-based. The essentials: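 Membranes from CHO cells expressing wild-type human GnRHR (20 µg protein) incubated with [125I]triptorelin (30,000 cpm) and five competitor concentrations in 50 mM Tris-HCl pH 7.4, 2 mM MgCl2, 0.1% BSA, 45 min at 22 °C. Nonspecific binding defined with 1 µM ganirelix. Filtration, gamma counting. Ki from IC50 via Cheng-Prusoff (Kd 1.1 nM); at least three experiments in duplicate.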

For assay [3], the target named is T2, Gonadotropin-releasing hormone receptor. Briefly: Antagonist activity at human GnRHR expressed in CHO cells after 30 mins by luciferase reporter gene assay. The assay is classed as functional, cell-based. A general note: In a reporter assay the amount or activity of a reporter protein is the signal.

As for `CCNC(=O)Nc1ccc(-c2nc3n(Cc4c(F)cccc4F)cc(C(=O)OCC)c(=O)n3c2CN(CC(=O)NCc2cn(CCOCCOCCOCCOCCn3cc(CNC(=O)CN(Cc4ccccc4)Cc4c(-c5ccc(NC(=O)NCC)cc5)nc5n(Cc6c(F)cccc6F)cc(C(=O)OCC)c(=O)n45)nn3)nn2)Cc2ccccc2)cc1`, the Activity in assay [1] was determined as 89%. The affinity in assay [2] corresponds to a Ki of 195 nM. Besides, the midpoint of inhibition in assay [3], the IC50, lay at 309 nM.

As to `CCNC(=O)Nc1ccc(-c2nc3n(Cc4c(F)cccc4F)cc(C(=O)OCC)c(=O)n3c2CN(C)Cc2ccccc2)cc1`, in assay [1], the Activity was 99%. The Ki (usually a dissociation constant, usually derived from enzyme kinetics or from competition with a known ligand) in assay [2] was 4.79 nM. Further, half-maximal inhibition in assay [3] (IC50) was put at 70.8 nM.

With `C#CCNC(=O)CN(Cc1ccccc1)Cc1c(-c2ccc(NC(=O)NCC)cc2)nc2n(Cc3c(F)cccc3F)cc(C(=O)OCC)c(=O)n12`, the Activity in assay [1] amounted to 98%. The Ki in assay [2] was 5.25 nM. Besides, the IC50 (usually the concentration needed to halve the response being measured) in assay [3] was 1000 nM.
